# According to ChEMBL document CHEMBL1142230, “Small-molecule activators of RNase L with broad-spectrum antiviral activity” (Proc Natl Acad Sci U S A, 2007):
# Active and inactive are the calls of the source. No cut-off for these calls is given here.
# Legend:
# [1] = biological target: T1, 2-5A-dependent ribonuclease (Homo sapiens, UniProt Q05823); assay: Activation of human recombinant Rnase L assessed as cleavage of FRET RNA probe
# T1 sequence (Q05823 whole entry): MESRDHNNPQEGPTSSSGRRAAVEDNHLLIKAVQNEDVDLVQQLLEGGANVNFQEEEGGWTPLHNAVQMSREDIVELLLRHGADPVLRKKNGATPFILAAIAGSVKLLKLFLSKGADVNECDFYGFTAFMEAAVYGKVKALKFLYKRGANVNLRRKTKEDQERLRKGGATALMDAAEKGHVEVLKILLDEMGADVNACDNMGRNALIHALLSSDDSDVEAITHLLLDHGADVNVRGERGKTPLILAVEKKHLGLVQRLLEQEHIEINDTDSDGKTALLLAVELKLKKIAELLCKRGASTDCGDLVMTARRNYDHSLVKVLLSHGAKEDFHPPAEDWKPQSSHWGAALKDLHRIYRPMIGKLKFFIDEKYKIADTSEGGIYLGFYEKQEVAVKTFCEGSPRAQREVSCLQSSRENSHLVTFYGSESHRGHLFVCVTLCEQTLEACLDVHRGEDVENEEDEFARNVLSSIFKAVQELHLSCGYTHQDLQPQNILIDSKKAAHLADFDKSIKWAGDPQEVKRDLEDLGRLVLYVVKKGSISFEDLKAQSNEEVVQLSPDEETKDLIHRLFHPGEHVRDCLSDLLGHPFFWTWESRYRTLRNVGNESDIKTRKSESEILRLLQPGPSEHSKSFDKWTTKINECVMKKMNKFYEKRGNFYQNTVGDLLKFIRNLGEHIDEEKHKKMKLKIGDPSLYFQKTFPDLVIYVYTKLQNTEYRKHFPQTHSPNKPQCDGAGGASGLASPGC
# How it was run: (§1)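 Baculovirus-expressed, FPLC-purified recombinant human RNase L (25 nM) with 100 nM 36-nt 6-FAM/BHQ-1 FRET RNA probe (Km 75 nM) in cleavage buffer: 25 mM Tris·HCl pH 7.4, 100 mM KCl, 10 mM MgCl2, 50 μM ATP, 7 mM 2-mercaptoethanol. 22°C up to 2 h; fluorescence ex 485/em 535 nm. Compounds delivered from DMSO stocks; rescreened without RNase L to remove false positives.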
# [2] = biological target: T1, 2-5A-dependent ribonuclease; assay: Binding affinity to human recombinant RNase L
# How it was run: (§2)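 Biotinylated 2-5A immobilized on streptavidin biosensor chips; 10 nM RNase L with varying activator concentrations passed over the chip. Response units recorded over time, and maximum response at equilibrium (Rmax) fitted against concentration by global fit.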
# [3] = biological target: T1, 2-5A-dependent ribonuclease; assay: Displacement of 5'-phosphorylated, 2',5'-oligoadenylate from human recombinant RNase L assessed as decrease in resonance by surface plasma resonance; how it was run: as §2
# [4] = biological target: T2, 2-5A-dependent ribonuclease (Homo sapiens) (UniProt Q05823); assay: Activation of human recombinant RNase L assessed as cleavage of FRET RNA probe at 15 mins; how it was run: as §1
# T2 sequence (whole entry): T1 sequence (Q05823 whole entry)
# [5] = biological target: T2, 2-5A-dependent ribonuclease (Homo sapiens); assay: Activation of human recombinant RNase L assessed as cleavage of p32-labelled RNA molecule at 25 uM after 30 mins
# [6] = biological target: T2, 2-5A-dependent ribonuclease (Homo sapiens); assay: Induction of dimerization of human RNaseL at 0.06 to 0.25 uM assessed by Western blotting
# How it was run: (§3)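 RNase L incubated with 2-5A or activator, with or without the cross-linker dimethyl suberimidate. Oligomeric state (monomer vs dimer) read by SDS/PAGE and Western blot probed with anti-RNase L monoclonal antibody.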
# XMRV = assay: Antiviral activity against human retrovirus XMRV in human DU145 cells assessed as suppression of infection; type: functional, cell-based; details: Xenotropic MuLV-related virus; DU-145
# How it was run: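 DU145 cells infected with XMRV for 3 h in FBS-free RPMI 1640 containing 8 μg/ml polybrene, then washed. Treated in triplicate with compound in fresh complete RPMI for 2 d. Reverse transcriptase activity measured in supernatants.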
# Human respirovirus 3 [7] = assay: Antiviral activity against human parainfluenza virus3 in HeLaM cells expressing wild type RNaseL by plaque assay
# Respirovirus muris = assay: Antiviral activity against sendai virus in HeLaS cell assessed as suppression of infection; type: functional, organism-based
# How it was run: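 HeLa S cells infected with Sendai virus (Cantell), 20 HA units/ml, in serum-free medium for 90 min. Cells washed and given complete medium with compound doses. Supernatant collected at 24 h; viral genomic RNA quantified by real-time RT-PCR; triplicate.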
# Human respirovirus 3 [8] = assay: Antiviral activity against human parainfluenza virus3 in HeLaS cells expressing wild type RNaseL after 24 hrs by GFP reporter assay; type: functional
# How it was run: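 HeLa S cells, with endogenous wild-type RNase L, were infected with HPIV3/GFP at MOI 1.0. After 90 min, medium was removed and cells were washed twice with PBS. Cells were then incubated in complete medium without compound or with 10, 50 or 100 μM compound. GFP fluorescence was imaged by fluorescence microscopy at 24 h post-infection.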
# [9] = tested on: Encephalomyocarditis virus; assay: Antiviral activity against encephalomyocarditis virus in wild type mouse fibroblasts assessed as reduction in viral growth; type: functional
# How it was run: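 SV40 T antigen-transformed wild-type mouse embryonic fibroblasts were grown in RPMI 1640 with 10% FBS and seeded at 2.5 × 10⁵ cells/well. After 1 h, cells were infected with EMCV strain K (MOI 0.5) in serum-free medium for 1 h, washed with PBS, then fed complete medium containing varied compound amounts. At 12 h, titres were measured by plaque assay on L929 cells, in triplicate.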
# [10] = biological target: T2, 2-5A-dependent ribonuclease (Homo sapiens); assay: Activation of human recombinant RNaseL at 40 uM assessed as cleavage of FRET RNA probe; how it was run: as §1
# [11] = biological target: T2, 2-5A-dependent ribonuclease (Homo sapiens); assay: Induction of dimerization of human RNaseL at 3 to 12 uM assessed by Western blotting; how it was run: as §3
# HeLaS = assay: Cytotoxicity against of human HeLaS cells assessed as reduction of cell viability upto 50 uM; type: functional, cell-based
# How it was run: (§4)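 SV40-transformed mouse embryonic fibroblasts or HeLa S cells (10^4/well) treated with compound up to 50 μM for 24 h. MTS reagent added for 3 h at 37°C; absorbance read at 490 nm. Triplicate, with SDs.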
# [12] = Cytotoxicity against mouse fibroblast assessed as reduction of cell viability upto 50 uM; type: cell-based; how it was run: as §4
# Human respirovirus 3 [13] = assay: Antiviral activity against human parainfluenza virus3 in HeLaM cells expressing RNaseL R667A mutant […]; type: functional
# How it was run: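 HeLa M cells expressing R667A RNase L cDNA were grown in DMEM with 10% FBS. They were infected with HPIV3/GFP (MOI 1.0) in serum-free medium for 90 min, washed with PBS, then given complete medium with varied compound amounts. At 24 h, virus was harvested by two freeze–thaw cycles and titred by plaque assay on CV1 cells, in triplicate.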
smiles,measurement,setting,value
CCOC(=O)C1=C(Nc2ccc(Cl)cc2)S/C(=C\c2cccc(O)c2)C1=O,EC50,[1],49 µM
Nc1ncnc2c1ncn2[C@@H]1O[C@H](CO[P@](=O)(O)O[C@@H]2[C@H](O)[C@@H](CO[P@](=O)(O)O[C@@H]3[C@H](O)[C@@H](CO[P@](=O)(O)O[P@@](=O)(O)OP(=O)(O)O)O[C@H]3n3cnc4c(N)ncnc43)O[C@H]2n2cnc3c(N)ncnc32)[C@@H](O)[C@H]1O,EC50,[1],0.0005 µM
same,Kd,[2],0.04 nM
same,Kd,[3],0.00022 µM
COc1ccc(Cl)cc1NC(=O)c1cc2c(C)nn(-c3ccccc3)c2s1,EC50,[1],48 µM
CC(=O)c1ccc(NC(=S)NC(NC(=O)Cc2ccccc2)C(Cl)(Cl)Cl)cc1 (stereo not drawn),EC50,[1],79 µM
CCCCOC(=O)c1ccc(NC(=S)NC(NC(=O)CC)C(Cl)(Cl)Cl)cc1 (stereo not drawn),EC50,[1],90 µM
O=c1[nH]c(-c2ccc(O)cc2)nc2sc3c(c12)CCCC3,EC50,[1],26 µM
Cc1ccc(NC2=NC(=O)/C(=C/c3cccc(O)c3)S2)c(Cl)c1,EC50,[1],49 µM
Nc1ncnc2c1ncn2[C@@H]1O[C@H](COP(=O)(O)O[C@@H]2[C@H](O)[C@@H](COP(=O)(O)O[C@@H]3[C@H](O)[C@@H](COP(=O)(O)OP(=O)(O)OP(=O)(O)O)O[C@H]3n3cnc4c(N)ncnc43)O[C@H]2n2cnc3c(N)ncnc32)[C@@H](O)[C@H]1O,Activity,[4],Active
same,Activity,[5],Active
same,Activity,[6],Active
Cc1c(Cl)cccc1NC1=NC(=O)/C(=C/c2ccc([N+](=O)[O-])cc2)S1,EC50,[1],50 µM
O=c1[nH]c(-c2cccc([N+](=O)[O-])c2)nc2sc3c(c12)CCCC3,EC50,[1],22 µM
O=c1[nH]c(-c2cccc(O)c2)nc2sc3c(c12)CCCC3,EC50,[1],22 µM
same,Activity,XMRV,Active
same,Activity,Human respirovirus 3 [7],Active
same,Activity,Respirovirus muris,Active
same,Activity,Human respirovirus 3 [8],5
same,Activity,[9],7
same,Activity,[10],Active
same,Activity,[11],Active
same,Activity,HeLaS,inactive
same,Kd,[3],12 µM
same,Activity,[12],Not Active
same,Activity,Human respirovirus 3 [13],<2
same,Activity,[5],Active
CCCCOC(=O)c1ccc(NC(=S)NC(NC(C)=O)C(Cl)(Cl)Cl)cc1 (stereo not drawn),EC50,[1],99 µM
CCOC(=O)C1=C(Nc2ccccc2)S/C(=C\c2cccc(O)c2)C1=O,EC50,[1],26 µM
same,Activity,Respirovirus muris,Active
same,Activity,[9],7
same,Activity,[10],Active
same,Activity,[11],Active
same,Activity,HeLaS,inactive
same,Kd,[3],18 µM
same,Activity,[12],Not Active
same,Activity,[5],Active
same,Activity,[6],Active
